In ChEMBL document CHEMBL2346587, “Design, synthesis, and evaluation of a water-soluble antofine analogue with high antiproliferative and antitumor activity” (Bioorg Med Chem, 2013):
The source made the active and inactive calls. No cut-off for these calls is given here.

Columns and labels:
A549 [1] = test: Cell cycle arrest in human A549 cells assessed as accumulation at sub-G1 phase at 400 nM after 24 hrs by flow cytometry (reference value: 1.40 %); assay type: functional
A549 [2] = test: Inhibition of AKT activation in human A549 cells assessed as reduction in c-myc protein expression at 50 to 400 nM after 24 hrs by Western blot analysis; assay type: cell-based
Method in brief: (§1)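 A549 cells plated at 3 × 10^5 per 60 mm dish, grown 24 h, then exposed to a concentration series for 24 h. Lysed in boiling SDS sample buffer with NaF and orthovanadate; protein by BCA; 25–50 µg run on 8–15% SDS-PAGE, transferred to PVDF, blocked in 5% milk/PBST, primary antibodies overnight at 4 °C, secondary 1–2 h, ECL detection.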

A549 [3] = test: Cell cycle arrest in human A549 cells assessed as accumulation at G2/M phase at 400 nM after 24 hrs by flow cytometry (reference value: 22.84 %); assay type: functional
A549 [4] = test: Cell cycle arrest in human A549 cells assessed as accumulation at G2/M phase at 100 nM after 24 hrs by flow cytometry (reference value: 22.84 %); assay type: functional
A549 [5] = test: Antitumor activity against human A549 cells xenografted in athymic nu/nu BALB/c mouse assessed as inhibition of tumor growth at 5 mg/kg, ip administered 35 days post-implantation 3 times a week relative to control; assay type: functional; settings: 840 h, route intraperitoneal, read-out: TGI
Method in brief: (§2)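 Female athymic BALB/c nu/nu mice, six weeks old; 2 × 10^6 A549 or A549-Pa cells in 0.1 mL RPMI injected s.c. into right flank on day 0. Dosing began at 95–100 mm3 tumour volume: drug in 1% cremophore in PBS given i.p. three times weekly; controls got vehicle; five mice/group. Tumour volume tracked every 3–5 days; tumours excised and weighed at end; sections immunostained for Ki-67.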

A549 [6] = test: Antitumor activity against paclitaxel-resistant human A549 cells xenografted in athymic nu/nu BALB/c mouse assessed as inhibition of tumor growth at 10 mg/kg, ip administered 35 days post-implantation 3 times a week relative to control; assay type: functional; settings: 840 h, route intraperitoneal, read-out: TGI; method in brief: as §2
A549 [7] = test: Effect on CDK2 protein expression at G0/G1 phase in human A549 cells at 50 to 400 nM after 24 hrs by Western blot analysis; assay type: functional, cell-based; method in brief: as §1
[8] = Inhibition of Wnt signaling in human A549 cells assessed as reduction in cyclin D1 protein expression at 50 to 400 nM after 24 hrs by Western blot analysis; assay type: cell-based
Method in brief: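 A549 cells were seeded at 3 × 10^5 per 60 mm dish, grown 24 h, then given graded compound concentrations for 24 h. Lysis was in boiling SDS buffer, with BCA protein assay. 25–50 µg per lane was run on 8–15% SDS-PAGE and blotted to PVDF. Primary antibodies (1:1000–1:2000) went on overnight at 4 °C, then secondary and ECL read-out.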

A549 [9] = test: Inhibition of AKT/mTOR signaling in human A549 cells assessed as inhibition of eIF4E phosphorylation at 50 to 400 nM after 24 hrs by Western blot analysis; assay type: cell-based; method in brief: as §1
[10] = target: T1, ATP-dependent translocase ABCB1 (Homo sapiens, UniProt P08183); test: Inhibition of P-gp activity in human paclitaxel-resistant A549 cells assessed as rhodamine 123 accumulation at 200 nM after 72 hrs by FACS analysis (reference value: 14.4 %); assay type: cell-based; design: scale not given: the % may be the effect or the level left; settings: a549, 72 h, 0.2 µM
SK-HEP1 = test: Cytotoxicity against human SKHEP1 cells after 72 hrs by SRB assay; assay type: functional, cell-based; settings: SK-HEP1, 72 h
Method in brief: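 SRB growth assay: 5 × 10^3 cells/well exposed to a concentration series for 72 h; fixed in 10% TCA 30 min at 4 °C, stained with 0.4% SRB in 1% acetic acid 30 min, dye dissolved in 10 mM Tris pH 10.0, absorbance at 515 nm. Viability relative to vehicle control; IC50 by non-linear regression; at least three experiments. A549-Pa is a paclitaxel-resistant A549 subline.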

A549 [11] = test: Inhibition of AKT/c-myc signaling in human A549 cells assessed as reduction in cyclin E protein expression at 50 to 400 nM after 24 hrs by Western blot analysis; assay type: cell-based; method in brief: as §1
A549 [12] = test: Cell cycle arrest in human A549 cells assessed as accumulation at G0/G1 phase at 200 nM after 24 hrs by flow cytometry (reference value: 62.38 %); assay type: functional
[13] = target: T1, ATP-dependent translocase ABCB1; test: Inhibition of P-gp activity in human paclitaxel-resistant A549 cells potentiation of 2.5 uM gefitinib-induced cytotoxicity at 0.05 uM by SRB assay; assay type: cell-based; settings: a549, 0.05 µM
Method in brief: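 A549-Pa cells plated at 5 × 10^4 cells/well and co-treated for 48 h with the compound (0–200 nM) plus paclitaxel or gefitinib; growth inhibition by SRB assay. Combination index computed at the 50% inhibition level as CI = D1/(Dx)1 + D2/(Dx)2, comparing combined versus single-agent concentrations.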

A549 [14] = test: Cell cycle arrest in human A549 cells assessed as accumulation at sub-G1 phase at 200 nM after 24 hrs by flow cytometry (reference value: 1.40 %); assay type: functional
A549 [15] = test: Cell cycle arrest in human A549 cells assessed as accumulation at S phase at 100 nM after 24 hrs by flow cytometry (reference value: 13.38 %); assay type: functional
[16] = target: T1, ATP-dependent translocase ABCB1; test: Inhibition of P-gp activity in human […] A549 cells potentiation of 10 uM paclitaxel-induced cytotoxicity at 0.2 uM by SRB assay; assay type: cell-based; settings: a549, 0.2 µM
A549 [17] = test: Inhibition of P-gp protein expression level in human paclitaxel-resistant A549 cells at 50 to 200 nM after 48 hrs by Western blot analysis; assay type: functional, cell-based
Method in brief: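 A549-Pa cells, with parent A549 for comparison, were exposed to compound for 48 h. Lysates were made in boiling SDS sample buffer and protein measured by BCA. Equal protein (25–50 µg) was run on 8–15% SDS-PAGE, transferred to PVDF and blocked in 5% milk/PBST. Anti-P-gp primary was applied overnight at 4 °C, then secondary antibody and ECL detection.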

A549 [18] = test: Cell cycle arrest in human A549 cells assessed as accumulation at sub-G1 phase at 50 nM after 24 hrs by flow cytometry (reference value: 1.40 %); assay type: functional
A549 [19] = test: Cell cycle arrest in human A549 cells assessed as accumulation at G0/G1 phase at 100 nM after 24 hrs by flow cytometry (reference value: 62.38 %); assay type: functional
A549 [20] = test: Inhibition of MDR-1 gene expression in human paclitaxel-resistant A549 cells at 50 to 200 nM after 48 hrs by RT-PCR analysis; assay type: functional, cell-based
Method in brief: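 A549-Pa cells (1 × 10^5 per 100 mm dish) exposed for 48 h; RNA isolated with TRI reagent, 1 µg reverse-transcribed with AMV RT and oligo(dT)15. MDR-1 amplified with specific primers: 94 °C 4 min; 35 cycles of 94 °C 30 s, 55 °C 30 s, 72 °C 30 s; 72 °C 5 min. Products resolved on 2% agarose, SYBR Safe stained.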

T1 sequence (P08183 whole entry): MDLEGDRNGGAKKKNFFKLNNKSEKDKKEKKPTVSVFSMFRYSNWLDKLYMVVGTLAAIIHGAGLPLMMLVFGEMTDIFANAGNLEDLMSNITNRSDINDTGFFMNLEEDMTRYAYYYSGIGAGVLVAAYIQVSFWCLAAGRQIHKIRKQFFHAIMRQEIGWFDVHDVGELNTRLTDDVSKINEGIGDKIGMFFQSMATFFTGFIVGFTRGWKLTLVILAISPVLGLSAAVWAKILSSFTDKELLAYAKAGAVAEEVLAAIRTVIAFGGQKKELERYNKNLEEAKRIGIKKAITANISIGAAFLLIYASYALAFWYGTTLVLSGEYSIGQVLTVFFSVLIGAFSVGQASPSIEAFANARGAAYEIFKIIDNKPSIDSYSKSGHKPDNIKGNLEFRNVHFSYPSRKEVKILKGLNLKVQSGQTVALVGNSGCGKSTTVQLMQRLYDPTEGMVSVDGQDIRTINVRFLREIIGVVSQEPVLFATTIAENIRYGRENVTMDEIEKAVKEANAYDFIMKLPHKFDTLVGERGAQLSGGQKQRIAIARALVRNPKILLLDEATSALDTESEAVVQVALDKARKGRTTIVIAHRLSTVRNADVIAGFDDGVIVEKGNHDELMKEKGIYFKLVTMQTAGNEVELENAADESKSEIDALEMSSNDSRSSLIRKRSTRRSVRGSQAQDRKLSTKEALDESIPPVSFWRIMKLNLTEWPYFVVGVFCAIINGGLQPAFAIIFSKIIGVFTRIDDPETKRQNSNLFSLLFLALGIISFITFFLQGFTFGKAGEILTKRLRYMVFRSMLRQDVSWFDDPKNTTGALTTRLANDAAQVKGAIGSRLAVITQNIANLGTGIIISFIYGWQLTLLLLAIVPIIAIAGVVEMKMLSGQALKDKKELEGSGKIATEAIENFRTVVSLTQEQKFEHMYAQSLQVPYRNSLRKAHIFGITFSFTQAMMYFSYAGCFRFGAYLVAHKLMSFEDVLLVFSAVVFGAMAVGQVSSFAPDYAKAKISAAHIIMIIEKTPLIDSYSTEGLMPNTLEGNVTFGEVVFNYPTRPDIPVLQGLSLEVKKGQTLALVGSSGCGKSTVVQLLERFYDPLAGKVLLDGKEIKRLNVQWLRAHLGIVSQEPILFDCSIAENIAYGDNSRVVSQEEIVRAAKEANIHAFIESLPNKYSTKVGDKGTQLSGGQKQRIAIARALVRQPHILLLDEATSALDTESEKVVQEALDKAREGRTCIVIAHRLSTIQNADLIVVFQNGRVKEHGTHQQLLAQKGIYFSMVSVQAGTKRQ

COc1ccc2c3c(c4cc(OC)c(OC)cc4c2c1)C[C@@]1(CO)CCCN1C3
Activity (A549 [1]): 1.21% | inhibition (A549 [2]): Active | Activity (A549 [3]): 20.41% | Activity (A549 [4]): 18.53% | inhibition in vivo at 5 mg/kg (A549 [5]): 54.9% | inhibition in vivo at 10 mg/kg (A549 [6]): 54.8% | Activity (A549 [7]): inactive | inhibition [8]: Active | inhibition (A549 [9]): Active | Activity [10]: 37.1% | IC50 (SK-HEP1): 0.06 µM | inhibition (A549 [11]): Active | Activity (A549 [12]): 69.43% | fractional inhibitory concentration index (FICI) [13]: 0.653 | Activity (A549 [14]): 1.29% | Activity (A549 [15]): 10.78% | fractional inhibitory concentration index (FICI) [16]: 1.002 | inhibition (A549 [17]): Active | Activity (A549 [18]): 1.13% | Activity (A549 [19]): 68.38% | inhibition (A549 [20]): Active
